Active and inactive are the calls of the source. The rule behind the calls is not given here.

The test system of one assay is INS-1E. Put plainly: (§1) Increase in glucose-stimulated insulin secretion in rat INS-1E cells at 1 uM after 60 mins in presence of 16.7 mM glucose. The assay is classed as functional. In a few lines:
(§2)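 INS-1E cells were pre-cultured 72 h, then preincubated 15 min in M-KRB (pH 7.4, 1% BSA). They were exposed for 60 min at 37 °C to test agent diluted from a 10−3 M DMSO stock to final 10−12–10−6 M in M-KRB with 16.7 mM glucose, with DMSO equalized across solutions. Insulin in the supernatant was measured by RIA (anti-insulin antibody, 125I-insulin tracer, rat insulin standard), and cell protein by Bradford. Mean ± SEM is reported against the 16.7 mM glucose control.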

A short description of assay [1]: Increase in glucose-stimulated insulin secretion in rat INS-1E cells at 10^-10 M after 60 mins in presence of 16.7 mM glucose. The assay is classed as functional. The method in brief: as §2
Assay [2] is described as follows: Increase in glucose-stimulated insulin secretion in rat INS-1E cells at 10^-8 M after 60 mins in presence of 16.7 mM glucose. The assay is classed as functional. In a few lines: as §2
Assay [3] can be described thus: as §1. The assay is classed as functional. In a few lines:
as §2

The nature of assay [4]: Increase in glucose-stimulated insulin secretion in rat INS-1E cells at 10^-8 M after 72 hrs in presence of 16.7 mM glucose. Format: functional. The method in brief: (§3)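 INS-1E cells were seeded and grown 72 h at 37 °C in growth medium containing test agent at final 10−12, 10−10 or 10−8 M, with DMSO equalized. After a 15 min preincubation in M-KRB, cells were stimulated 60 min with M-KRB at 3.3 or 16.7 mM glucose. Supernatant insulin was measured by RIA. Mean ± SEM is compared with the control at the matching glucose level.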

Assay [5] in a line: Increase in glucose-stimulated insulin secretion in rat INS-1E cells at 10^-10 M after 72 hrs in presence of 16.7 mM glucose. The assay is classed as functional. In a few lines: as §3
Assay [6] in a line: Increase in glucose-stimulated insulin secretion in rat INS-1E cells at 10^-8 M after 72 hrs in presence of 3.3 mM glucose. Format: functional. The method in brief:
as §3

Assay [7] is described as follows: Increase in deoxy-D-glucose 2-[1.2-3H(N)] uptake in human Skeletal muscle cells at 10^-8 M after 72 hrs by scintillation counter relative to control. The assay is classed as functional. In a few lines: (§4)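 Differentiated human skeletal muscle cells (2 weeks in differentiation medium, until multinucleated syncytia were visible) were exposed for 72 h to test agent at 10−8 to 10−12 M. Cells were then given a 15 min pulse at 37 °C in modified KRB with 0.1% BSA, 0.1 mM glucose, tritiated deoxy-D-glucose and 100 nM insulin. Uptake was stopped with washes in 50 mM glucose, cells were lysed in NaOH, and counts per min were read by scintillation and compared with untreated control.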

The species named for another assay is Homo sapiens. Description: Effect on deoxy-D-glucose 2-[1.2-3H(N)] uptake in human Skeletal muscle cells at 10^-12 to 10^-10 M after 72 hrs by scintillation counter. The assay is classed as functional. The method in brief:
as §4

Assay [8] can be described thus: Decrease in glucose-stimulated insulin secretion in rat INS-1E cells at 10^-12 M after 72 hrs in presence of 3.3 mM glucose. Set-up: scale not given: the % may be the effect or the level left.

Take `O=C(/C=C/c1ccc(O)c(O)c1)O[C@@H]1C[C@](O)(C(=O)O)C[C@@H](O)[C@H]1O`: the outcome with INS-1E was Active.
For the molecule `C[C@@]12CCc3occc3[C@H]1CC[C@@]13C[C@@H](CC[C@H]12)[C@@](O)(CO)C3` [CAFESTOL], the Activity in assay [1] is recorded as 12%; in assay [2] it was 12%; in assay [3] it was 16%; in assay [4], 34%; in assay [5], 68%; in assay [6], 27%. Also, the Activity in [7] is given as 8%; in [8], 15%. For the same molecule, the outcome in the assay listed under Homo sapiens was inactive.
`O=C(O)/C=C/c1ccc(O)c(O)c1` [CAFFEIC ACID]: the Activity worked out at 9% in [1], 18% in [2], 9% in assay [3] and 16% in assay [4].
For `CN(CCOc1ccc(CC2SC(=O)NC2=O)cc1)c1ccccn1` (stereo not given) [ROSIGLITAZONE], in assay [7], the Activity is recorded as 7%.

The record behind these values is ChEMBL document CHEMBL3632531, “Cafestol, a Bioactive Substance in Coffee, Stimulates Insulin Secretion and Increases Glucose Uptake in Muscle Cells: Studies in Vitro” (2015).
